Values after ≈ are worked out from the molar mass of the structure shown.
How the values were obtained:
[1] = High-throughput equilibrium solubility; assay type: physicochemical; conditions: thermodynamic from solid
Summary of the method: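 Equilibrium solubility was measured by a miniaturized shake-flask method with HPLC quantification.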

[2] = Systemic exposure in the mouse efficacy studies; assay type: in vivo; conditions: mouse efficacy study, 10 mg kg^−1 oral
[3] = Hepatocytes metabolic stability; assay type: in vitro ADME; conditions: mouse; for half-life: hepatocytes
Summary of the method: (§1)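 Test compound was incubated with liver microsomes or hepatocytes of each species, and parent depletion was quantified by LC-MS/MS. From this, in vitro half-life and intrinsic clearance were derived, along with predicted metabolic clearance and hepatic extraction ratio.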

HsPI(4)K = HsPI(4)K (Homo sapiens, UniProt Q9UBF8); test: PI; assay type: biochemical; conditions: HsPI(4)K IC50, 3 μM ATP
Sequence of HsPI(4)K (Q9UBF8 523-816 limits assumed): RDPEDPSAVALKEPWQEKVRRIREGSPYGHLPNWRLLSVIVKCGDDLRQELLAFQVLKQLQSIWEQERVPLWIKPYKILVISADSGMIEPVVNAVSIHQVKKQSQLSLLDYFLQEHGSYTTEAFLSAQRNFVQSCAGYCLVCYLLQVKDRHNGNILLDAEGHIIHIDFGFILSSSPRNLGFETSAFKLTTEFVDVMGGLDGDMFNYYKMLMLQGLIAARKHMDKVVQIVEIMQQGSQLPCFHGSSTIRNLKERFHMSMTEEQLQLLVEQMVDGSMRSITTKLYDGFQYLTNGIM

CpPI(4)K = molecular target: T1, CpPI(4)K (Cryptosporidium parvum, UniProt Q5CVD3); test: PI; assay type: biochemical, C. parvum
T1 sequence (Q5CVD3 1-1114): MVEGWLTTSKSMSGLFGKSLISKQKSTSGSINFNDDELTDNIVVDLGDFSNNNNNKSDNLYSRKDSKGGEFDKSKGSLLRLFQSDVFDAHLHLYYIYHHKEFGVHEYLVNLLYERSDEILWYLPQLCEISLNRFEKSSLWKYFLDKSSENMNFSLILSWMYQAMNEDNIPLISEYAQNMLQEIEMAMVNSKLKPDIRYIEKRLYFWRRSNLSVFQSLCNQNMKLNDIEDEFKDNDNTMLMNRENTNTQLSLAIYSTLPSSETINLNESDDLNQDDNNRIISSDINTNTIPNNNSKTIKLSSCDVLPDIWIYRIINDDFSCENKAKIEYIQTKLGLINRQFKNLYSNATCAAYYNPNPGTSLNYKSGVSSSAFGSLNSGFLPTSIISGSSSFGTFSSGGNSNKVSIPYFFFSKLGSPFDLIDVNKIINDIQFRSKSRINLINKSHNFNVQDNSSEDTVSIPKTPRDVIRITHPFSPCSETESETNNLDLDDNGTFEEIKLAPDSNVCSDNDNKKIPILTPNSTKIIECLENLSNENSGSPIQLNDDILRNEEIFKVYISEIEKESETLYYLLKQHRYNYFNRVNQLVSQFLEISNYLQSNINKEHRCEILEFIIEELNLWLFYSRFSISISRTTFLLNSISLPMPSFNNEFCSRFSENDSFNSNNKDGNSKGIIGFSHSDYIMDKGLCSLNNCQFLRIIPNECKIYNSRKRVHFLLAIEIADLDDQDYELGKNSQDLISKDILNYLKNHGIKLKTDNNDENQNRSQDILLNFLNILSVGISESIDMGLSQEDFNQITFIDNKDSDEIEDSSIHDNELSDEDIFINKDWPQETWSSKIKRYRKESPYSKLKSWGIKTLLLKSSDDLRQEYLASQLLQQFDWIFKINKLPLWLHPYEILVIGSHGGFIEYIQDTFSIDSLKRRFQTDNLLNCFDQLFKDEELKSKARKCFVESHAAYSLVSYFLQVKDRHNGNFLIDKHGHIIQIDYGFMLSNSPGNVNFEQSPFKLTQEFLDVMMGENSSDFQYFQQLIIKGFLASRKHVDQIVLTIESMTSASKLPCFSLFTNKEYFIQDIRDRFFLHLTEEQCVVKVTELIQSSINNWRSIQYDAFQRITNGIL
Summary of the method: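 Enzyme was pre-incubated with compound for 5 min at room temperature. The reaction was started with substrate mix at twice final strength (PI, ATP, Tris-HCl pH 7.5, DTT, 0.05% Triton X-100, MnCl2) and run 50 min at room temperature. ADP was measured by ADP-Glo luminescence. IC50s came from in-plate duplicate 10-point 3-fold dilutions, with DMSO and reference-inhibitor controls. The C. parvum enzymes (wild type and mutants) were full-length proteins expressed from baculovirus in Sf21 cells.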

[4] = Stability in intestinal S9 fraction; assay type: in vitro ADME; conditions: mouse
Summary of the method: (§2)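 Test compound added to intestinal S9 fraction of each species to start the reaction. Incubated in a shaking water bath at 37 °C, with samples taken at sequential timepoints. Samples quenched with ice-cold acetonitrile and analysed by LC-MS/MS. Half-life calculated from the rate of parent compound depletion.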

C. parvum = test: Mouse efficacy study; assay type: in vivo, C57BL/6 IFN-γ-knockout mice; conditions: oral 10 mg kg^−1, 5 days; nitazoxanide 100 mg kg^−1
[5] = Stability in intestinal S9 fraction; assay type: in vitro ADME; conditions: human
Summary of the method: as §2

Cytotoxicity assay = assay type: cell-based, human; conditions: human, HepG2 cells (ATCC CRL-10741), HepG2 CC50, 96 h
Plasma stability [6] = assay type: in vitro ADME; conditions: human
Summary of the method: (§3)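 Test compound was added to plasma and incubated at 37 °C in a shaking water bath, with samples taken at sequential timepoints. Samples were quenched with ice-cold acetonitrile and analysed by LC-MS/MS, and half-life was calculated from the depletion rate.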

Plasma stability [7] = assay type: in vitro ADME; conditions: mouse
Summary of the method: as §3

P-glycoprotein (MDR1) = test: MDCK MDR1 permeability and efflux; assay type: in vitro ADME; conditions: dog
[8] = 2 weeks GLP rat toxicology study with toxicokinetics; assay type: in vivo; conditions: both, Wistar, plasma, po, 1000 mg/kg/day, EDI048 1000 mg/kg/day; for AUC(0-t): AUC0-8, rat
Summary of the method: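 Male and female Wistar rats were about 7–8 weeks old at receipt and 9–10 weeks old at the start of dosing. They were dosed for 2 weeks at 50, 250 and 1000 mg/kg/day, with toxicokinetic plasma sampling.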

[9] = In vivo pharmacokinetic analysis; conditions: male, Beagle, dog, plasma
Summary of the method: (§4)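 Animals were male C57BL/6 mice (8–10 weeks), Wistar rats (8–10 weeks) and beagle dogs (12–14 weeks). Each received oral and i.v. doses, with plasma sampling for PK parameters.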

[10] = Hepatocytes metabolic stability; assay type: in vitro ADME; conditions: human
Summary of the method: as §1

[11] = In vivo pharmacokinetic analysis; design: species or system mouse; conditions: male, C57BL/6, mouse, plasma
Summary of the method: as §4

[12] = 2 weeks GLP dog toxicology study with toxicokinetics; assay type: in vivo; conditions: both, beagle, dog, plasma, po, 1000 mg/kg/day, EDI048 1000 mg/kg/day; for AUC(0-t): AUC0-8, dog

SMILES | solubility ([1]; FaSSIF) | solubility ([1]; pH 6.8, aqueous buffer) | Hepatocytes ER [3] | half-life [3] | IC50 (HsPI(4)K) | IC50 (CpPI(4)K; CpPI(4)K IC50, 3 μM ATP) | half-life [4] | half-life [5] | half-life (Plasma stability [6]) | half-life (Plasma stability [7]) | IC50 (CpPI(4)K; CpPI(4)K IC50, running text) | Papp A→B (P-glycoprotein (MDR1); MDCK-MDR1) | Papp B→A (P-glycoprotein (MDR1); MDCK-MDR1) | efflux ratio (P-glycoprotein (MDR1); MDCK-MDR1) | efficacy in the mouse model (C. parvum) | CC50 at 96 h (Cytotoxicity assay) | AUC(0-t) ([8]; day 14) | Cmax ([8]; day 14) | Tmax ([8]; day 1) | Tmax ([8]; day 14) | other results
CNC(=O)c1ccc(-c2cnn3ccc(C(=O)N(CCC(=O)OCC(=O)N(C)C)c4ccc(Cl)cc4)cc23)cc1 [Compound 3, 2-(dimethylamino)-2-oxoethyl 3-(N-(4-chlorophenyl)-3-(4-(methylcarbamoyl)phenyl)pyrazolo[1,5-a]pyridine-5-carboxamido)propanoate] | 355 µM (≈ 200 µg/mL) | 11 µM (≈ 6.18 µg/mL) | 93% | < 0.0467 h | 1030 ± 485 nM | 5 nM | 0.153 h | 0.75 h |  |  |  |  |  |  | inactive in vitro and in vivo | 38200 nM |  |  |  |  | AUC (time 0 to last timepoint) [2]: <LLOQ^f; Cmax [2]: <LLOQ^f
CNC(=O)c1ccc(-c2cnn3ccc(C(=O)N(C)c4ccc(Cl)c(C(=O)O)c4)cc23)cc1 [Compound 6, 2-chloro-5-(N-methyl-3-(4-(methylcarbamoyl)phenyl)pyrazolo[1,5-a]pyridine-5-carboxamido)benzoic acid] |  |  | 18% | > 2.92 h | 484 ± 119 nM | 31 ± 24 nM | > 4 h |  |  |  |  | 0.56 ×10⁻⁶ cm/s |  | 1.86 |  | > 100000 nM | 1430 ng·h/mL | 242 ng/mL | 1 h | 3 h | solubility ([1]; pH 6.8, aqueous buffer, Solubility pH 6.8, pH 6.8): > 1000 µM; AUC(0-t) ([8]; day 1): 886 ng·h/mL; AUC ([9]; iv, 0.1 mg/kg): 0.0319 µM·h; AUC ([9]; po, 0.3 mg/kg): 0.0047 µM·h; Cmax ([9]; po, 0.3 mg/kg): 2 nM; Hepatocytes ER [10]: 33%; half-life ([10]; hepatocytes): > 2.92 h; AUC ([11]; iv, 1 mg/kg): 1.19 µM·h; AUC ([11]; po, 10 mg/kg): 0.092 µM·h; Cmax ([11]; po, 10 mg/kg): 33.4 nM; AUC(0-t) ([12]; day 1): 205 ng·h/mL; AUC(0-t) ([12]; day 14): 301 ng·h/mL; Cmax ([12]; day 14): 72.8 ng/mL; Tmax ([12]; day 1): 1.2 h; Tmax ([12]; day 14): 1.15 h; Papp B→A (P-glycoprotein (MDR1); MDCK-MDR1, Permeability B–A, MDCK MDR1, basolateral to apical): 1.04 ×10⁻⁶ cm/s
COC(=O)c1cc(N(C)C(=O)c2ccn3ncc(-c4ccc(C(=O)O)cc4)c3c2)ccc1Cl [Compound 7, 4-(5-((4-chloro-3-(methoxycarbonyl)phenyl)(methyl)carbamoyl)pyrazolo[1,5-a]pyridin-3-yl)benzoic acid] |  |  |  |  | 11300 nM | 76 nM |  |  |  |  |  |  |  |  |  | > 100000 nM | 0.221 ng·h/mL | 0.046 ng/mL | 3 h | 1 h | AUC(0-t) ([12]; day 1): 642 ng·h/mL; AUC(0-t) ([12]; day 14): 1180 ng·h/mL; Cmax ([12]; day 14): 224 ng/mL; Tmax ([12]; day 1): 1.6 h; Tmax ([12]; day 14): 2.2 h

Continued, in another order:

solubility ([1]; FaSSIF) | solubility ([1]; pH 6.8, aqueous buffer) | Hepatocytes ER [3] | half-life [3] | IC50 (HsPI(4)K) | IC50 (CpPI(4)K; CpPI(4)K IC50, 3 μM ATP) | half-life [4] | half-life [5] | half-life (Plasma stability [6]) | half-life (Plasma stability [7]) | IC50 (CpPI(4)K; CpPI(4)K IC50, running text) | Papp A→B (P-glycoprotein (MDR1); MDCK-MDR1) | Papp B→A (P-glycoprotein (MDR1); MDCK-MDR1) | efflux ratio (P-glycoprotein (MDR1); MDCK-MDR1) | SMILES | efficacy in the mouse model (C. parvum) | CC50 at 96 h (Cytotoxicity assay) | AUC(0-t) ([8]; day 14) | Cmax ([8]; day 14) | Tmax ([8]; day 1) | Tmax ([8]; day 14) | other results
86 µM (≈ 42.2 µg/mL) | 31 µM (≈ 15.2 µg/mL) | 74% | 0.223 h | 1140 ± 296 nM | 7 ± 2 nM | 2 h | 2 h | > 2 h | 0.227 h | 2 to 7 nM | 7.89 ×10⁻⁶ cm/s | 7.4 ×10⁻⁶ cm/s | 0.94 | CCOC(=O)CN(C(=O)c1ccn2ncc(-c3ccc(C(=O)NC)cc3)c2c1)c1ccc(Cl)cc1 [Compound 1, ethyl N-(4-chlorophenyl)-N-(3-(4-(methylcarbamoyl)phenyl)pyrazolo[1,5-a]pyridine-5-carbonyl)glycinate] | highly efficacious | 14700 nM |  |  |  |  | 
147 µM (≈ 68 µg/mL) | 110 µM (≈ 50.9 µg/mL) | 91% | 0.0667 h | 203 ± 47 nM | 5 ± 2 nM | 1 h | 1.77 h | > 2 h | > 2 h |  | 2.55 ×10⁻⁶ cm/s | 15.7 ×10⁻⁶ cm/s | 6.15 | COC(=O)c1cc(Cl)ccc1N(C)C(=O)c1ccn2ncc(-c3ccc(C(N)=O)cc3)c2c1 [Compound 5, methyl 2-(3-(4-carbamoylphenyl)-N-methylpyrazolo[1,5-a]pyridine-5-carboxamido)-5-chlorobenzoate] |  | > 100000 nM |  |  |  |  | 
1000 µM (≈ 463 µg/mL) | 708 µM (≈ 328 µg/mL) | 52% | 0.597 h | 135 ± 33 nM | 2 nM | > 4 h |  | > 2 h | > 2 h | 2 to 7 nM | 0.89 ×10⁻⁶ cm/s | 1.65 ×10⁻⁶ cm/s | 1.85 | CNC(=O)c1ccc(-c2cnn3ccc(C(=O)N(CC(=O)O)c4ccc(Cl)cc4)cc23)cc1 [Compound 2, N-(4-chlorophenyl)-N-(3-(4-(methylcarbamoyl)phenyl)pyrazolo[1,5-a]pyridine-5-carbonyl)glycine] | not efficacious in vivo | > 100000 nM |  |  |  |  | 

Source: publication PMC11522000 (Nature Microbiology, 2024)
